{"source": "paper PMC4183631", "about": "(Journal of the American Chemical Society, 2014)", "key": {"E. coli ATCC 25922 [1]": {"test_system": "E. coli ATCC 25922", "experiment": "Bacterial agglutination assay", "format": "cell-based, Escherichia coli", "details": "for peptide concentration at which the bacteria were agglutinated: 0–20 μM peptide, 50% MHB pH 7.4, 6 h, OD600", "summary_of_the_method": "(§1)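 Mid-log bacteria (LB for E. coli, BHI for Listeria), washed, held at OD600 0.25 in 50% MHB pH 7.4. Mixed 9:1 with 10× peptide (50, 100, 200 μM stocks) or water in a cuvette; OD600 read over time. At 6 h, for 20 μM samples, supernatant and agglutinate resuspended in fresh 50% MHB were serially diluted and plated (37 °C; LB agar 15 h, BHI agar 20 h). Three trials; mean ± SD.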"}, "[2]": {"test_system": "L. monocytogenes ATCC 19115", "experiment": "Bacterial agglutination assay", "format": "cell-based, Listeria monocytogenes", "details": "for peptide concentration at which the bacteria were agglutinated: 0–20 μM peptide, 50% MHB pH 7.4, 6 h, OD600", "summary_of_the_method": "as §1"}, "[3]": {"target": "HD6 F29A mutant, oxidized form (human)", "experiment": "AUC"}, "[4]": {"experiment": "Sedimentation velocity analytical ultracentrifugation", "format": "physicochemical", "details": "lowest possible rotor speed (3000 rpm); white coat on the AUC cell"}, "E. coli ATCC 25922 [5]": {"test_system": "E. coli ATCC 25922", "experiment": "Antimicrobial activity assay", "format": "cell-based, Escherichia coli", "details": "20 μM peptide, AMA buffer (10 mM sodium phosphate, 1% TSB, pH 7.4), 1 h, 37 °C, colony counting; n = 3", "summary_of_the_method": "(§2)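 Cells grown overnight in dextrose-free TSB (37 °C, 16 h), subcultured 1:100 to OD600 ~0.6, washed twice in AMA buffer, set to OD600 0.5, then diluted 1:250. 9 parts culture to 1 part 10× peptide (200 μM stock) or water control; 1 h, 37 °C, 150 rpm. Tenfold dilutions plated on TSB agar, 15 h, 37 °C; 30–200-colony plates counted. Three trials, ≥2 peptide preparations; mean and standard deviation.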"}, "[6]": {"test_system": "L. monocytogenes ATCC 19115", "experiment": "Antimicrobial activity assay", "format": "cell-based, Listeria monocytogenes", "details": "20 μM peptide, AMA buffer (10 mM sodium phosphate, 1% TSB, pH 7.4), 1 h, 37 °C, colony counting; n = 3", "summary_of_the_method": "as §2, with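 “Strain grown” for “Cells grown”, “in BHI” for “in dextrose-free TSB”, “diluted 1:500.” for “diluted 1:250.”, “on BHI” for “on TSB”, “agar, 20” for “agar, 15”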"}, "[7]": {"test_system": "S. Typhimurium ATCC 14028", "experiment": "Antimicrobial activity assay", "format": "cell-based, Salmonella enterica serovar Typhimurium", "details": "20 μM peptide, AMA buffer (10 mM sodium phosphate, 1% TSB, pH 7.4), 1 h, 37 °C, colony counting; n = 3", "summary_of_the_method": "as §2"}, "bacteria": {"test_system": "bacteria", "details": "cited from earlier work"}, "S. aureus ATCC 25923": {"test_system": "S. aureus ATCC 25923", "experiment": "Antimicrobial activity assay", "format": "cell-based, Staphylococcus aureus", "details": "20 μM peptide, AMA buffer (10 mM sodium phosphate, 1% TSB, pH 7.4), 1 h, 37 °C, colony counting; n = 3", "summary_of_the_method": "as §2, with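 “Strain grown” for “Cells grown”, “OD600 0.6,” for “OD600 0.5,”, “diluted 1:100.” for “diluted 1:250.”, “agar, 20” for “agar, 15”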"}, "[8]": {"details": "20 μM peptide, 6 h, bacterium not given"}, "[9]": {"details": "20 μM peptide, bacterial culture 10^8 CFU/mL in cuvette"}, "[10]": {"details": "20 μM peptide, 6 h, mean ± SDM, n = 3"}}, "note": "No end group written: not given here.", "data": [{"substance": "H27W (AFTCHCRRSCYSTEYSYGTCTVMGINWRFCCL; disulfide (positions not given here); ends not checked; UniProt Q01524 69-100, looked up, variant H27W)", "values": [{"measurement": "peptide concentration at which the bacteria were agglutinated", "setting": "E. coli ATCC 25922 [1]", "value": "≥ 10", "unit": "µM"}, {"measurement": "peptide concentration at which the bacteria were agglutinated", "setting": "[2]", "value": "≥ 10", "unit": "µM"}]}, {"substance": "HD6 F29A mutant, oxidized form (peptide)", "values": [{"measurement": "stoichiometry N", "setting": "[3]", "value": 2}]}, {"substance": "I25T (AFTCHCRRSCYSTEYSYGTCTVMGTNHRFCCL; disulfide (positions not given here); ends not checked; UniProt Q01524 69-100, looked up, variant I25T)", "values": [{"measurement": "peptide concentration at which the bacteria were agglutinated", "setting": "E. coli ATCC 25922 [1]", "value": "≥ 10", "unit": "µM"}, {"measurement": "peptide concentration at which the bacteria were agglutinated", "setting": "[2]", "value": "≥ 10", "unit": "µM"}]}, {"substance": "AFTCHCRR-SCYSTEYSYGTCTVMGINHRFCCL (bicyclic or more) [HD6, Human α-defensin 6]", "values": [{"measurement": "time within which the peptide sedimented (rapid peptide aggregation)", "setting": "[4]", "value": "≤ 15", "unit": "min"}, {"measurement": "antibacterial activity", "setting": "E. coli ATCC 25922 [5]", "value": "neither HD6 nor the mutants exhibit significant antibacterial activity"}, {"measurement": "antibacterial activity", "setting": "[6]", "value": "neither HD6 nor the mutants exhibit significant antibacterial activity"}, {"measurement": "antibacterial activity", "setting": "[7]", "value": "neither HD6 nor the mutants exhibit significant antibacterial activity"}, {"measurement": "CFU/mL of the resuspension following agitation", "setting": "E. coli ATCC 25922 [1]; [8]", "value": "comparable to that of the untreated control"}, {"measurement": "log reduction in CFU/mL of the supernatant relative to the bacteria-only control", "setting": "E. coli ATCC 25922 [1]; [8]", "value": "ca. 1.3 fold log"}, {"measurement": "time for clumps to sediment to the bottom of the cuvette and clarify the medium", "setting": "E. coli ATCC 25922 [1]; [9]", "value": "~2", "unit": "h"}, {"measurement": "time to bacterial clumping observed by the eye after mixing", "setting": "E. coli ATCC 25922 [1]; [9]", "value": "≤ 5", "unit": "min"}, {"measurement": "CFU/mL of the resuspension following agitation", "setting": "[2]; [8]", "value": "comparable to that of the untreated control"}, {"measurement": "log reduction in CFU/mL of the supernatant relative to the bacteria-only control", "setting": "[2]; [8]", "value": "ca. 1.3 fold log"}, {"measurement": "time for clumps to sediment to the bottom of the cuvette and clarify the medium", "setting": "[2]; [9]", "value": "~2", "unit": "h"}, {"measurement": "time to bacterial clumping observed by the eye after mixing", "setting": "[2]; [9]", "value": "≤ 5", "unit": "min"}, {"measurement": "antibacterial activity in vitro", "setting": "bacteria", "value": "negligible antibacterial activity"}, {"measurement": "antibacterial activity", "setting": "S. aureus ATCC 25923", "value": "neither HD6 nor the mutants exhibit significant antibacterial activity"}]}, {"substance": "ATCYCRTGRCATRESLSGVCEISGRLYRLCCR (also: bicyclic or more (positions not given here)) [HD5, reference compound]", "values": [{"measurement": "antibacterial activity in vitro", "setting": "bacteria", "value": "broad-spectrum antibacterial activity"}]}, {"substance": "V22T (AFTCHCRRSCYSTEYSYGTCTTMGINHRFCCL; disulfide (positions not given here); ends not checked; UniProt Q01524 69-100, looked up, variant V22T)", "values": [{"measurement": "peptide concentration at which the bacteria were agglutinated", "setting": "E. coli ATCC 25922 [1]", "value": "≥ 10", "unit": "µM"}, {"measurement": "CFU/mL reduction of the supernatant, in words", "setting": "E. coli ATCC 25922 [1]; [10]", "value": "smaller decrease in CFU/mL for the supernatant"}, {"measurement": "peptide concentration at which the bacteria were agglutinated", "setting": "[2]", "value": "≥ 10", "unit": "µM"}, {"measurement": "CFU/mL reduction of the supernatant, in words", "setting": "[2]; [10]", "value": "smaller decrease in CFU/mL for the supernatant"}]}]}
